In ChEMBL document CHEMBL5696444 (Nat Commun, 2017):

Experiments:
[1] = molecular target: Ephrin type-A receptor 2 (Homo sapiens) (UniProt P29317); test: Inhibition of EPHA2 (unknown origin) at 100 nM in the presence of ATP by Kinome scan method relative to control
[2] = molecular target: Tyrosine-protein kinase ABL1 (Homo sapiens) (UniProt P00519); test: Inhibition of ABL1 (unknown origin) at 100 nM in the presence of ATP by Kinome scan method relative to control
[3] = molecular target: Mitogen-activated protein kinase 1 (Homo sapiens) (UniProt P28482); test: Inhibition of MAPK1 (unknown origin) at 1000 nM in the presence of ATP by Kinome scan method relative to control
[4] = molecular target: Rho-associated protein kinase 1 (Homo sapiens) (UniProt Q13464); test: Inhibition of ROCK1 (unknown origin) at 100 nM in the presence of ATP by Kinome scan method relative to control
Sequence of Rho-associated protein kinase 1 (Homo sapiens) (Q13464 2-1354 limits assumed): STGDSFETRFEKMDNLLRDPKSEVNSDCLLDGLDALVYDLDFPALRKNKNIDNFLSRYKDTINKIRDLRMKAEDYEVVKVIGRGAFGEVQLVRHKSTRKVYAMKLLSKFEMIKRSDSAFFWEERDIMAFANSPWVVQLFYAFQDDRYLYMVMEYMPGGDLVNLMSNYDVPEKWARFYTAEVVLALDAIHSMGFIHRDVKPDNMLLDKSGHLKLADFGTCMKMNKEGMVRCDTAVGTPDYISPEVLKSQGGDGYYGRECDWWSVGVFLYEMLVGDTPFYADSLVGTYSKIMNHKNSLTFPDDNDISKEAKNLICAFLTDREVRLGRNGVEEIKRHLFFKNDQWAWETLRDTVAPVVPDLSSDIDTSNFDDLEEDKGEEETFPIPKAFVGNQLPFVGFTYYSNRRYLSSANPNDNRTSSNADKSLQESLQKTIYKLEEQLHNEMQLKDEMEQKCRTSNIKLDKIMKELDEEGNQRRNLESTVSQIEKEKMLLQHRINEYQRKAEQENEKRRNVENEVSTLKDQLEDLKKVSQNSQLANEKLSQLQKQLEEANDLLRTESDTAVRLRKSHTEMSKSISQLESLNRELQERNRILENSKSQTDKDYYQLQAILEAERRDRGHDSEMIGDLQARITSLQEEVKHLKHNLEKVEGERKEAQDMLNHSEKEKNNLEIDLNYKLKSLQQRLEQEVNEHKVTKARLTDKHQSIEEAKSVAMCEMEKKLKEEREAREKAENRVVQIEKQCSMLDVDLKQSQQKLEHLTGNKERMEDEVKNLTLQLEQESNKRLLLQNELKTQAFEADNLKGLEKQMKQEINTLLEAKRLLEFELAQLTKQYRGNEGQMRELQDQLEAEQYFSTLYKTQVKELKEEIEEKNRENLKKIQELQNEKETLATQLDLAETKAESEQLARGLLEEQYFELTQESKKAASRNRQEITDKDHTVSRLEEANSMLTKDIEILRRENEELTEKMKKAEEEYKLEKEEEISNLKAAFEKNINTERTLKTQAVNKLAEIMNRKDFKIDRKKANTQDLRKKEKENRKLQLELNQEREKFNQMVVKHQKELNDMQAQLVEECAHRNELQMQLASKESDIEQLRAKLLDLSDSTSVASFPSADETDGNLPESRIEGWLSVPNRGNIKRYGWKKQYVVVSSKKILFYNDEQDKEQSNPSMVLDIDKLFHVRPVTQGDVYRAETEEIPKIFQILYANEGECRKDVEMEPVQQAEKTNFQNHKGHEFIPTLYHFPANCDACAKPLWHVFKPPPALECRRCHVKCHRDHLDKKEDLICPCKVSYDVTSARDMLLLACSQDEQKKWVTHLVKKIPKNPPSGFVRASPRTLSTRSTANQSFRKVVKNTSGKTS

[5] = molecular target: Homeodomain-interacting protein kinase 1 (Homo sapiens) (UniProt Q86Z02); test: Inhibition of HIPK1 (unknown origin) at 1000 nM in the presence of ATP by Kinome scan method relative to control
[6] = molecular target: Dual specificity protein kinase CLK1 (Homo sapiens) (UniProt P49759); test: Inhibition of CLK (unknown origin) in human HCT-116 cells assessed as induction in alternative splicing effect in S6K skipped exon incubated for 6 hrs by RT-PCR analysis; type: cell-based; conditions: dose 0.2-5 µM
Sequence of Dual specificity protein kinase CLK1 (Homo sapiens) (P49759 whole entry, looked up, canonical isoform): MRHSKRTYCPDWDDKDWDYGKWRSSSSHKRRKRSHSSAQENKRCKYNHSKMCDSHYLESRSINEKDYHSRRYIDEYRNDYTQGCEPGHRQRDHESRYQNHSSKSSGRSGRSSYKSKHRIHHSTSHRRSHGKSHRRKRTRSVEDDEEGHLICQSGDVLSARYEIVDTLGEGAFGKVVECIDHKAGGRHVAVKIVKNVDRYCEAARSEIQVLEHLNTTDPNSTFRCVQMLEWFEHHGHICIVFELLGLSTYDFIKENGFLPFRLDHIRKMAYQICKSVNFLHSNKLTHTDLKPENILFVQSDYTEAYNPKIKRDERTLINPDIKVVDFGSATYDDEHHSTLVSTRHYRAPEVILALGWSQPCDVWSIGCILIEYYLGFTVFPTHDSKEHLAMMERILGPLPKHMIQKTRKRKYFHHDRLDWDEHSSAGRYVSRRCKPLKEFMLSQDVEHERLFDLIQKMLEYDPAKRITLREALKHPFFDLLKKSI
Method in brief: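 Cells exposed to graded T3 concentrations for 6 h (chosen to avoid cytotoxicity), with a DMSO vehicle control. Total RNA was reverse-transcribed with oligo-dT primers. Targeted splice or conjoined-gene products were quantified by real-time qPCR or by targeted next-generation sequencing. Conjoined-gene isoform expression was normalized to a sequenced housekeeping gene.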

[7] = molecular target: Dual specificity protein kinase CLK3 (Homo sapiens) (UniProt P49761); test: Inhibition of CLK3 (unknown origin) at 1110 nM in the presence of ATP by Kinome scan method relative to control; conditions: time > 6.0 hrs
Sequence of Dual specificity protein kinase CLK3 (Homo sapiens) (P49761 whole entry, looked up): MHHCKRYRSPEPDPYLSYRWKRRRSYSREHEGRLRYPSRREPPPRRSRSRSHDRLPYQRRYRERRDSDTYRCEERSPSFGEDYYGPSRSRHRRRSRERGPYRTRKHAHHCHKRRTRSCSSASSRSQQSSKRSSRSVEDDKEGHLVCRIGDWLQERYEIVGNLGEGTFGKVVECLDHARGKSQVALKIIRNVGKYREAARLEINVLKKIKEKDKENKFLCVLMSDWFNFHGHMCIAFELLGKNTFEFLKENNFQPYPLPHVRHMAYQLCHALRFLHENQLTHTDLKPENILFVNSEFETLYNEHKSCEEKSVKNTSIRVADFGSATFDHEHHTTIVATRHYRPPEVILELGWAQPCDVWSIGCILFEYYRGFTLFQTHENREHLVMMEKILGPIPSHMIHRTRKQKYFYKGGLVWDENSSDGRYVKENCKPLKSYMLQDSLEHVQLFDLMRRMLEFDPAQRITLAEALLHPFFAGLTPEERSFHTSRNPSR

[8] = molecular target: Dual specificity protein kinase CLK1 (Homo sapiens) (UniProt P49759); test: Inhibition of CLK1 (unknown origin) at 123 nM in the presence of ATP by Kinome scan method relative to control; conditions: time > 6.0 hrs
[9] = molecular target: Ephrin type-B receptor 1 (Homo sapiens) (UniProt P54762); test: Inhibition of EPHB1 (unknown origin) at 100 nM in the presence of ATP by Kinome scan method relative to control
[10] = molecular target: Dual specificity mitogen-activated protein kinase kinase 1 (Homo sapiens) (UniProt Q02750); test: Inhibition of MAP2K1 (unknown origin) at 1000 nM in the presence of ATP by Kinome scan method relative to control
[11] = molecular target: Focal adhesion kinase 1 (Homo sapiens) (UniProt Q05397); test: Inhibition of PTK2 (unknown origin) at 1000 nM in the presence of ATP by Kinome scan method relative to control
[12] = molecular target: Serine/threonine-protein kinase Chk1 (Homo sapiens) (UniProt O14757); test: Inhibition of CHEK1 (unknown origin) at 1000 nM in the presence of ATP by Kinome scan method relative to control
Sequence of Serine/threonine-protein kinase Chk1 (Homo sapiens) (O14757 whole entry): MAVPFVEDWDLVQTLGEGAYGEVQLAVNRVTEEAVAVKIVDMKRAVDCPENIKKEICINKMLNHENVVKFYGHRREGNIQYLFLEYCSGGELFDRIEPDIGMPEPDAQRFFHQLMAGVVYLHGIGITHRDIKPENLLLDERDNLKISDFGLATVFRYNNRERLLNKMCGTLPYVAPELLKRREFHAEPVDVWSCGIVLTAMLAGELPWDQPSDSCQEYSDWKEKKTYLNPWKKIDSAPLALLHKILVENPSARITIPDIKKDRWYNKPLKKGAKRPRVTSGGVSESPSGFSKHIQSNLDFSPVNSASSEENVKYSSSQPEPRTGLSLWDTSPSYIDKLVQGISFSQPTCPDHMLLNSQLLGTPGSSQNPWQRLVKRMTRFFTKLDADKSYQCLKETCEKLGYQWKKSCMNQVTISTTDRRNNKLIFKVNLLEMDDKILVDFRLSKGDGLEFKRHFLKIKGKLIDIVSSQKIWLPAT

[13] = molecular target: Dual specificity tyrosine-phosphorylation-regulated kinase 1A (Homo sapiens, UniProt Q13627); test: Inhibition of DYRK1A (unknown origin) at 1110 nM in the presence of ATP by Kinome scan method relative to control; conditions: time > 6.0 hrs
[14] = molecular target: Proto-oncogene tyrosine-protein kinase ROS (Homo sapiens) (UniProt P08922); test: Inhibition of ROS1 (unknown origin) at 100 nM in the presence of ATP by Kinome scan method relative to control
HCT-116 [15] = test: Induction of cell cycle arrest in human HCT-116 cells assessed as G0/G1 phase at 0.5 uM incubated for 6 hrs by flow cytometry analysis (Rvb=35.0%); type: functional
[16] = molecular target: Dual specificity tyrosine-phosphorylation-regulated kinase 3 (Homo sapiens) (UniProt O43781); test: Inhibition of DYRK3 (unknown origin) at 1110 nM in the presence of ATP by Kinome scan method relative to control; conditions: time > 6.0 hrs
[17] = molecular target: Rho-associated protein kinase 1 (Homo sapiens) (UniProt Q13464); test: Inhibition of ROCK1 (unknown origin) at 1000 nM in the presence of ATP by Kinome scan method relative to control
[18] = molecular target: Serine/threonine-protein kinase pim-1 (Homo sapiens) (UniProt P11309); test: Inhibition of PIM1 (unknown origin) at 1000 nM in the presence of ATP by Kinome scan method relative to control
Sequence of Serine/threonine-protein kinase pim-1 (Homo sapiens) (P11309 whole entry, looked up): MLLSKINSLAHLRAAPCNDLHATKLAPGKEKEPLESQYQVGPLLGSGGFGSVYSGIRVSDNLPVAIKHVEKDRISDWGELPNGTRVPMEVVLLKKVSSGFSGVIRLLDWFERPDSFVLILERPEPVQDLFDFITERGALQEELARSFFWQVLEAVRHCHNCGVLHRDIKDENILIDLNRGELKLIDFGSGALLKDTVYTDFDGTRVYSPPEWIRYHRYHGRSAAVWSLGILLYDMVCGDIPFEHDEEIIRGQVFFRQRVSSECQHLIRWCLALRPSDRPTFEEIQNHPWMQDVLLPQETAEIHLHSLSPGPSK

[19] = molecular target: Serine/threonine-protein kinase Nek2 (Homo sapiens) (UniProt P51955); test: Inhibition of NEK2 (unknown origin) at 100 nM in the presence of ATP by Kinome scan method relative to control
Sequence of Serine/threonine-protein kinase Nek2 (Homo sapiens) (P51955 whole entry): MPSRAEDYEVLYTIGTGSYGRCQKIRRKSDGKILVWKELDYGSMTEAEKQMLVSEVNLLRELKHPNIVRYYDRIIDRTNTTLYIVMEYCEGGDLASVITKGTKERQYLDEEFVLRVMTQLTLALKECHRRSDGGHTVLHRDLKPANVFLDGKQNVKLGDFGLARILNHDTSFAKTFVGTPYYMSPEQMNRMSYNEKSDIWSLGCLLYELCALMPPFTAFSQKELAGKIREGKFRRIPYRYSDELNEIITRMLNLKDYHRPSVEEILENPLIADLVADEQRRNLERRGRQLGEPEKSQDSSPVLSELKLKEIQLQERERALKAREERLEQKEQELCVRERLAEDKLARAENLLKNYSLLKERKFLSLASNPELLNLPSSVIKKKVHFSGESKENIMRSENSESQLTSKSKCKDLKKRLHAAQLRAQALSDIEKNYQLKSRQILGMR

HCT-116 [20] = test: Induction of cell cycle arrest in human HCT-116 cells assessed as sub G0/G1 phase at 0.5 uM incubated for 24 hrs by flow cytometry analysis (Rvb=2.5%); type: functional
HCT-116 [21] = test: Induction of cell cycle arrest in human HCT-116 cells assessed as S phase at 1 uM incubated for 6 hrs by flow cytometry analysis (Rvb=39.3%); type: functional
[22] = molecular target: Tyrosine-protein kinase JAK1 (Homo sapiens) (UniProt P23458); test: Inhibition of JAK1 (unknown origin) at 100 nM in the presence of ATP by Kinome scan method relative to control
[23] = molecular target: Ephrin type-A receptor 2 (Homo sapiens) (UniProt P29317); test: Inhibition of EPHA2 (unknown origin) at 1000 nM in the presence of ATP by Kinome scan method relative to control
[24] = molecular target: Ribosomal protein S6 kinase beta-1 (Homo sapiens) (UniProt P23443); test: Inhibition of RPS6KB1 (unknown origin) at 1000 nM in the presence of ATP by Kinome scan method relative to control
[25] = molecular target: Mitogen-activated protein kinase 8 (Homo sapiens) (UniProt P45983); test: Inhibition of MAPK8 (unknown origin) at 100 nM in the presence of ATP by Kinome scan method relative to control
[26] = molecular target: Serine/threonine-protein kinase Nek2 (Homo sapiens) (UniProt P51955); test: Inhibition of NEK2 (unknown origin) at 1000 nM in the presence of ATP by Kinome scan method relative to control
[27] = molecular target: Calcium/calmodulin-dependent protein kinase type 1 (Homo sapiens) (UniProt Q14012); test: Inhibition of CAMK1 (unknown origin) at 100 nM in the presence of ATP by Kinome scan method relative to control
Sequence of Calcium/calmodulin-dependent protein kinase type 1 (Homo sapiens) (Q14012 whole entry, looked up): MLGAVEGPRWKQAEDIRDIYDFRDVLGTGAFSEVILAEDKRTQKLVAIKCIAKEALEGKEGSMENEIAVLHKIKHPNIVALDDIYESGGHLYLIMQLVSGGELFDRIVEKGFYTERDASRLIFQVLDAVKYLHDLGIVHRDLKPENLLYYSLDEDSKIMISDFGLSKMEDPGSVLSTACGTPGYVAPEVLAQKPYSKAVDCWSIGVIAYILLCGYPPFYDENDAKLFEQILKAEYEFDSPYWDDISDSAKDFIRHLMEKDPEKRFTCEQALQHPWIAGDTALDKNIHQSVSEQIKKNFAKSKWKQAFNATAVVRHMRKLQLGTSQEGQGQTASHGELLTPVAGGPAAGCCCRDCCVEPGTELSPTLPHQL

[28] = molecular target: Mitogen-activated protein kinase 3 (Homo sapiens) (UniProt P27361); test: Inhibition of MAPK3 (unknown origin) at 1000 nM in the presence of ATP by Kinome scan method relative to control
[29] = molecular target: Proto-oncogene tyrosine-protein kinase receptor Ret (Homo sapiens) (UniProt P07949); test: Inhibition of RET (unknown origin) at 1000 nM in the presence of ATP by Kinome scan method relative to control
[30] = molecular target: Serine/threonine-protein kinase Nek1 (Homo sapiens) (UniProt Q96PY6); test: Inhibition of NEK1 (unknown origin) at 100 nM in the presence of ATP by Kinome scan method relative to control
HCT-116 [31] = test: Induction of cell cycle arrest in human HCT-116 cells assessed as G2/M phase at 5 uM incubated for 24 hrs by flow cytometry analysis (Rvb=17.9%); type: functional

Sequence of Ephrin type-A receptor 2 (Homo sapiens) (P29317 whole entry): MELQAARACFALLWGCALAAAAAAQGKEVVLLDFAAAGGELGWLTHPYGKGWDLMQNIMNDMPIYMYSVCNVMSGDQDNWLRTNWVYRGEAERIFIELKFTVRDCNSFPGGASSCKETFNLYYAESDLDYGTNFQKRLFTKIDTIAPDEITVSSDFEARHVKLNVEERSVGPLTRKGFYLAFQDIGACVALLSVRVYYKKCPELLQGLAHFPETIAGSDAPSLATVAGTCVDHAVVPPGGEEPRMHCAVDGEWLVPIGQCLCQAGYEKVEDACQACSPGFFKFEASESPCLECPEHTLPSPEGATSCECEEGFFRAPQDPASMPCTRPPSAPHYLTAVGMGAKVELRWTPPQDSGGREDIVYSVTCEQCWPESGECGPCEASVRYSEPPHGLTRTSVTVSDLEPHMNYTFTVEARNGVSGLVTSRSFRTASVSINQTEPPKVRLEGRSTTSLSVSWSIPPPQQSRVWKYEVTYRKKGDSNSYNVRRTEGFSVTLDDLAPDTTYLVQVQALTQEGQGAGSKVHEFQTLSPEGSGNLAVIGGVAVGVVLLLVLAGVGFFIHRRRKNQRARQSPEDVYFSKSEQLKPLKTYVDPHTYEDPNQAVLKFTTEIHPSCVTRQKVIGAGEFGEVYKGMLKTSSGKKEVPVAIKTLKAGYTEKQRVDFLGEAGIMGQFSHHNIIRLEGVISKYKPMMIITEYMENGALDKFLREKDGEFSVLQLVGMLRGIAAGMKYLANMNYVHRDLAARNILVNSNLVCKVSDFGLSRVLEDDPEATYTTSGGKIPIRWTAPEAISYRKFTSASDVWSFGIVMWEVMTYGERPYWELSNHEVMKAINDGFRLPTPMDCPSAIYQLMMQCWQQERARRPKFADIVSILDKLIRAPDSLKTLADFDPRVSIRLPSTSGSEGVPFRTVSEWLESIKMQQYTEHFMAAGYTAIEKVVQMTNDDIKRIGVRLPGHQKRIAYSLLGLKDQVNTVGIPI

inhibition [1]: -4%
inhibition [2]: 10%
inhibition [3]: 4%
inhibition [4]: 5%
inhibition [5]: 3%
inhibition [6]: Dose-Dependent Effect
inhibition [7]: 89%
inhibition [8]: 91%
inhibition [9]: 5%
inhibition [10]: 11%
inhibition [11]: -7%
inhibition [12]: 18%
inhibition [13]: 97%
inhibition [14]: -4%
inhibition [16]: 4%
inhibition [17]: 9%
inhibition [18]: 11%
inhibition [19]: 12%
inhibition [22]: 11%
inhibition [23]: -6%
inhibition [24]: 1%
inhibition [25]: 5%
inhibition [26]: 24%
inhibition [27]: 7%
inhibition [28]: 6%
inhibition [29]: -2%
inhibition [30]: 4%
Compound: CN1CCN(C(=O)C(C)(C)c2ccc(C(=O)Nc3cn4cc(-c5ccncc5)ccc4n3)cc2)CC1 [T3-CLK]
Activity (HCT-116 [15]): 18.4%
Activity (HCT-116 [20]): 13.1%
Activity (HCT-116 [21]): 47%
Activity (HCT-116 [31]): 41.2%
